Experimental data taken from ChEMBL document CHEMBL3098058, “Imidazole-derived agonists for the neurotensin 1 receptor” (Bioorg Med Chem Lett, 2014).
In brackets after ≈: the same amount, converted by molar mass.

Columns and labels:
[1] = target: T1, Neurotensin receptor type 1 (Homo sapiens, UniProt P30989); assay: Agonist activity at NTR1 in human U2OS cells after 1 hr by beta-arrestin GFP reporter gene assay; type: cell-based
In short: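 High-content imaging in U2OS cells expressing the receptor of interest (NTR1, NTR2 or GPR35) plus a β-arrestin fluorescent reporter. The read-out is the location of the receptor–arrestin complex after receptor activation.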

[2] = target: T1, Neurotensin receptor type 1; assay: Agonist activity at NTR1 in human U2OS cells after 1 hr by beta-arrestin GFP reporter gene assay relative to NT peptide; type: cell-based
In short: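 U2OS cells expressing NTR1 and a fluorescent β-arrestin reporter, imaged by high-content imaging of receptor–arrestin complex location after activation. EC50 and Emax are calculated relative to the efficacy of NT peptide at a saturating 100 nM.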

[3] = Blood brain permeability of the compound at donor and acceptor pH 7.4 by PAMPA; type: ADME
[4] = Plasma protein binding in human at 10 uM; type: ADME, cell-free
In short: (§1)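 Plasma protein binding in human or mouse plasma at 1 μM and 10 μM compound, given as % bound.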

[5] = Cytotoxicity in human Fa2N-4 cells after 24 hrs; type: cell-based; conditions: fa2n-4, 24 h, read-out: LC50 (the source's name)
In short: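 Fa2N-4 cells are immortalized human hepatocytes. Compounds were exposed for 24 hours. Readout is the LC50 (μM).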

[6] = Metabolic stability in mouse plasma assessed as compound remaining at 3 hrs; type: ADME, cell-free; conditions: read-out: Stability
[7] = Permeability of the compound at donor and acceptor pH 7.4 by PAMPA; type: ADME
[8] = Aqueous solubility of the compound in pION buffer at pH 7.4; type: physicochemical
[9] = Aqueous solubility of the compound in pION buffer at pH 5.0; type: physicochemical
[10] = Plasma protein binding in mouse at 10 uM; type: ADME, cell-free; in short: as §1
[11] = Metabolic stability in human liver microsomes assessed as compound remaining at 1 hr; type: ADME; conditions: read-out: Stability
In short: (§2)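 Compound stability in human or mouse liver homogenate/microsomes, given as % remaining at 1 hr, run in triplicate.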

[12] = Metabolic stability in human plasma assessed as compound remaining at 3 hrs; type: ADME, cell-free; conditions: read-out: Stability
[13] = Aqueous solubility of the compound in pION buffer at pH 6.2; type: physicochemical
[14] = Permeability of the compound at donor pH 5.0 and acceptor pH 7.4 by PAMPA; type: ADME
[15] = Metabolic stability in mouse liver microsomes assessed as compound remaining at 1hr; type: ADME, Microsome; conditions: read-out: Stability; in short: as §2
[16] = Plasma protein binding in mouse at 1 uM; type: ADME, cell-free; in short: as §1
[17] = Plasma protein binding in human at 1 uM; type: ADME, cell-free; in short: as §1
[18] = Permeability of the compound at donor pH 6.2 and acceptor pH 7.4 by PAMPA; type: ADME

T1 sequence (P30989 whole entry): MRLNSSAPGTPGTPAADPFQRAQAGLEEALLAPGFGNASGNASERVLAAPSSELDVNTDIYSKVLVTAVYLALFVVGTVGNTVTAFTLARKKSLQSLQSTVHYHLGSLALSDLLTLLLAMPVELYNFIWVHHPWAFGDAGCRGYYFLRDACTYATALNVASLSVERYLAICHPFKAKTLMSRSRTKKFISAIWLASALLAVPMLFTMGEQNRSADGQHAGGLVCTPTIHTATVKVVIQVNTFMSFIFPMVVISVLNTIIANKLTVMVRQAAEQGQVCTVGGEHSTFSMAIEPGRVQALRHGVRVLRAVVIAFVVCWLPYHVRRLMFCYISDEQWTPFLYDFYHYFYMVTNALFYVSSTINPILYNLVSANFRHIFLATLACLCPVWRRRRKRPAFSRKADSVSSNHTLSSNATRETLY

| Structure (SMILES) | EC50 [1] [µM] | Emax [2] [%] | further results |
| --- | --- | --- | --- |
| COc1cccc(OC)c1-c1nc(C(=O)N[C@@H](CC(C)C)C(=O)O)cn1-c1cccc2ccccc12 | 2.3 | 93 | permeability [3]: 1.1 ×10⁻⁶ cm/s; PPB [4]: 98%; CC50 [5]: > 50 µM; remaining at 3 h [6]: 76%; permeability [7]: 12 ×10⁻⁶ cm/s; solubility [8]: > 297 µM; solubility [9]: 247 µM (≈ 120 µg/mL); PPB [10]: 95.4%; remaining at 1 h [11]: 100%; remaining at 3 h [12]: 76%; solubility [13]: > 297 µM; permeability [14]: 953 ×10⁻⁶ cm/s; remaining at 1 h [15]: 76%; PPB [16]: 96.4%; PPB [17]: 97.9%; permeability [18]: 145 ×10⁻⁶ cm/s |
| CC(C)C[C@H](NC(=O)c1cn(-c2ccnc3cc(Cl)ccc23)c(-c2ccccc2)n1)C(=O)O | 72 | 100 | – |
| COc1cccc(OC)c1-c1nc(C(=O)NC2(C(=O)O)C3CC4CC(C3)CC2C4)cn1-c1ccnc2cc(Cl)ccc12 (configuration not stated) | 46 | 100 | – |
| COc1cccc(OC)c1-c1nc(C(=O)N[C@@H](CC(C)C)C(=O)O)cn1-c1ccnc2ccccc12 | 3.8 | 59 | – |

Continued, in another order:

| EC50 [1] [µM] | Emax [2] [%] | Structure (SMILES) | further results |
| --- | --- | --- | --- |
| > 80 | – | CC(C)C[C@H](NC(=O)c1cn(-c2ccnc3ccccc23)c(-c2ccccc2)n1)C(=O)O | – |
| 9.4 | 50 | COc1cccc(OC)c1-c1nc(C(=O)N[C@H](CC(C)C)C(=O)O)cn1-c1ccnc2cc(Cl)ccc12 | – |
| > 80 | – | COc1cccc(OC)c1-c1nc(C(=O)N[C@@H](CC(C)C)C(=O)O)cn1-c1ccc(C)cc1 | – |
| 31 | 100 | COc1cccc(OC)c1-c1cc(C(=O)NC2(C(=O)O)C3CC4CC(C3)CC2C4)nn1-c1ccnc2cc(Cl)ccc12 (configuration not stated) [REMINERTANT] | – |
| > 80 | – | COc1ccc(-c2nc(C(=O)N[C@@H](CC(C)C)C(=O)O)cn2-c2ccnc3cc(Cl)ccc23)c(OC)c1 | – |
| > 80 | – | CC(C)C[C@H](NC(=O)c1cn(-c2ccncc2)c(-c2ccccc2)n1)C(=O)O | – |
